# Test results from ChEMBL document CHEMBL4765376, “Discovery of an Orally Available Diazabicyclooctane Inhibitor (ETX0282) of Class A, C, and D Serine β-Lactamases” (J Med Chem, 2020).
# Key:
# [1] = Protein binding in Sprague-Dawley rat plasma assessed as fraction unbound at 5 to 100 uM; type: ADME, cell-free; settings: dose 5-100 µM
# Procedure, shortened: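 Rat plasma protein binding reported as mean percent unbound across 5–100 μM.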
# Citrobacter freundii [2] = experiment: Antibacterial activity against Citrobacter freundii ARC 3518 carbapenem resistant clinical isolates assessed as reduction in bacterial growth by CLSI based broth dilution method; type: functional
# Procedure, shortened: (§1)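 Broth microdilution per CLSI in cation-adjusted Mueller–Hinton broth against drug-resistant clinical isolates; MIC read as the lowest concentration preventing bacterial growth.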
# Citrobacter freundii [3] = experiment: Synergistic antibacterial activity against Citrobacter freundii ARC 3518 carbapenem resistant clinical isolates assessed as MIC for cefpodoxime antibacterial activity by CLSI based broth dilution method (Rvb > 64 ug/ml); type: functional
# Enterobacter cloacae [4] = experiment: Antibacterial activity against Enterobacter cloacae ARC 6055 drug resistant clinical isolates assessed as reduction in bacterial growth by CLSI based broth dilution method; type: functional; procedure, shortened: as §1
# [5] = Renal clearance in Sprague-Dawley rat at 10 mg/kg, iv by LC/MS/MS analysis; type: ADME, organism-based; settings: in vivo
# Procedure, shortened: (§2)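 Jugular vein-cannulated male Sprague Dawley rats, 180–200 g, n = 3, given 10 mg/kg iv in 0.9% saline. Formulation pH checked at 4–7. […] Half-life taken from linear regression of the semilog concentration–time plot.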
# Klebsiella pneumoniae [6] = experiment: Synergistic antibacterial activity against Klebsiella pneumoniae ARC 6107 carbapenem resistant clinical isolates assessed as MIC for cefpodoxime antibacterial activity by CLSI based broth dilution method (Rvb > 64 ug/ml); type: functional
# Escherichia coli [7] = experiment: Antibacterial activity against Escherichia coli ARC 6077 drug resistant clinical isolates assessed as reduction in bacterial growth by CLSI based broth dilution method; type: functional; procedure, shortened: as §1
# Escherichia coli [8] = experiment: Synergistic antibacterial activity against Escherichia coli ARC 6078 drug resistant clinical isolates assessed as MIC for cefpodoxime antibacterial activity by CLSI based broth dilution method (Rvb > 64 ug/ml); type: functional
# Escherichia coli [9] = experiment: Synergistic antibacterial activity against Escherichia coli ARC 6077 drug resistant clinical isolates assessed as MIC for cefpodoxime antibacterial activity by CLSI based broth dilution method (Rvb > 64 ug/ml); type: functional
# Escherichia coli [10] = experiment: Synergistic antibacterial activity against Escherichia coli ARC 6059 drug resistant clinical isolates assessed as MIC for cefpodoxime antibacterial activity by CLSI based broth dilution method (Rvb > 64 ug/ml); type: functional
# Escherichia coli [11] = experiment: Synergistic antibacterial activity against Escherichia coli ARC 6064 drug resistant clinical isolates assessed as MIC for cefpodoxime antibacterial activity by CLSI based broth dilution method (Rvb > 64 ug/ml); type: functional
# Klebsiella pneumoniae [12] = experiment: Synergistic antibacterial activity against Klebsiella pneumoniae ARC 6082 drug resistant clinical isolates assessed as MIC for cefpodoxime antibacterial activity by CLSI based broth dilution method (Rvb > 64 ug/ml); type: functional
# [13] = Half-life in Sprague-Dawley rat at 10 mg/kg, iv by LC/MS/MS analysis; type: ADME, organism-based; settings: in vivo; procedure, shortened: as §2
# Klebsiella pneumoniae [14] = experiment: Antibacterial activity against Klebsiella pneumoniae ARC 6088 carbapenem-resistant clinical isolates assessed as reduction in bacterial growth by CLSI based broth dilution method; type: functional; procedure, shortened: as §1
# Enterobacter cloacae [15] = experiment: Synergistic antibacterial activity against Enterobacter cloacae ARC 6049 drug resistant clinical isolates assessed as MIC for cefpodoxime antibacterial activity by CLSI based broth dilution method (Rvb > 64 ug/ml); type: functional
# Klebsiella pneumoniae [16] = experiment: Antibacterial activity against Klebsiella pneumoniae ARC 6082 drug resistant clinical isolates assessed as reduction in bacterial growth by CLSI based broth dilution method; type: functional; procedure, shortened: as §1
# Escherichia coli [17] = experiment: Antibacterial activity against Escherichia coli ARC 6078 drug resistant clinical isolates assessed as reduction in bacterial growth by CLSI based broth dilution method; type: functional; procedure, shortened: as §1
# [18] = Drug excretion in Sprague-Dawley rat urine assessed as unchanged drug at 10 mg/kg, iv by LC/MS/MS analysis; type: ADME, organism-based; settings: read-out: Drug excretion
# Procedure, shortened: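 Male Sprague Dawley rats, 10 mg/kg iv in 0.9% saline, n = 3. Urine assayed for unchanged parent drug, reported as percent of the administered iv dose.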
# [19] = Cmax in Sprague-Dawley rat at 10 mg/kg, iv by LC/MS/MS analysis; type: ADME, organism-based; parameters: route intravenous, dose 10 mg/kg; settings: in vivo; procedure, shortened: as §2
# Escherichia coli [20] = experiment: Antibacterial activity against Escherichia coli ARC 6064 drug resistant clinical isolates assessed as reduction in bacterial growth by CLSI based broth dilution method; type: functional; procedure, shortened: as §1
# Klebsiella oxytoca [21] = experiment: Antibacterial activity against Klebsiella oxytoca ARC 5389 carbapenem resistant clinical isolates assessed as reduction in bacterial growth by CLSI based broth dilution method; type: functional; procedure, shortened: as §1
# Enterobacter cloacae [22] = experiment: Synergistic antibacterial activity against Enterobacter cloacae ARC 6055 drug resistant clinical isolates assessed as MIC for cefpodoxime antibacterial activity by CLSI based broth dilution method (Rvb > 64 ug/ml); type: functional
# [23] = Inhibition of bacterial TEM-1 assessed as equilibrium constant using nitrocefin as chromogenic substrate by absorbance plate reader analysis
# [24] = AUC in Sprague-Dawley rat at 10 mg/kg, iv by LC/MS/MS analysis; type: ADME, organism-based; parameters: dose 10 mg/kg; settings: in vivo; procedure, shortened: as §2
# Klebsiella oxytoca [25] = experiment: Synergistic antibacterial activity against Klebsiella oxytoca ARC 5389 carbapenem resistant clinical isolates assessed as MIC for cefpodoxime antibacterial activity by CLSI based broth dilution method (Rvb > 64 ug/ml); type: functional
# [26] = Drug metabolism assessed as diamine metabolite formation
# Klebsiella pneumoniae [27] = experiment: Synergistic antibacterial activity against Klebsiella pneumoniae ARC 6098 drug resistant clinical isolates assessed as MIC for cefpodoxime antibacterial activity by CLSI based broth dilution method (Rvb > 64 ug/ml); type: functional
# Escherichia coli [28] = experiment: Antibacterial activity against Escherichia coli ARC 6059 drug resistant clinical isolates assessed as reduction in bacterial growth by CLSI based broth dilution method; type: functional; procedure, shortened: as §1
# Klebsiella pneumoniae [29] = experiment: Antibacterial activity against Klebsiella pneumoniae ARC 6107 carbapenem resistant clinical isolates assessed as reduction in bacterial growth by CLSI based broth dilution method; type: functional; procedure, shortened: as §1
# Escherichia coli [30] = experiment: Antibacterial activity against Escherichia coli ARC 2687 drug resistant clinical isolates assessed as reduction in bacterial growth by CLSI based broth dilution method; type: functional; procedure, shortened: as §1
# Enterobacter cloacae [31] = experiment: Antibacterial activity against Enterobacter cloacae ARC 6049 drug resistant clinical isolates assessed as reduction in bacterial growth by CLSI based broth dilution method; type: functional; procedure, shortened: as §1
# Klebsiella pneumoniae [32] = experiment: Antibacterial activity against Klebsiella pneumoniae ARC 6098 drug resistant clinical isolates assessed as reduction in bacterial growth by CLSI based broth dilution method; type: functional; procedure, shortened: as §1
# [33] = Clearance in Sprague-Dawley rat at 10 mg/kg, iv by LC/MS/MS analysis; type: ADME, organism-based; settings: in vivo; procedure, shortened: as §2
# [34] = Volume of distribution at steady state in Sprague-Dawley rat at 10 mg/kg, iv by LC/MS/MS analysis; type: ADME, organism-based; settings: in vivo, read-out: Vdss; procedure, shortened: as §2
# Klebsiella pneumoniae [35] = experiment: Synergistic antibacterial activity against Klebsiella pneumoniae ARC 6088 carbapenem resistant clinical isolates assessed as MIC for cefpodoxime antibacterial activity by CLSI based broth dilution method (Rvb > 64 ug/ml); type: functional
smiles,measurement,setting,value
CC1=C[C@H](C(N)=O)N2C[C@@H]1N(O[C@H](F)C(=O)O)C2=O,fraction unbound,[1],91%
same,MIC,Citrobacter freundii [2],0.25 µg/mL
same,MIC,Citrobacter freundii [3],0.13 µg/mL
same,MIC,Enterobacter cloacae [4],1 µg/mL
same,CL renal,[5],13.4 mL/min/kg
same,MIC,Klebsiella pneumoniae [6],0.25 µg/mL
same,MIC,Escherichia coli [7],4 µg/mL
same,MIC,Escherichia coli [8],0.25 µg/mL
same,MIC,Escherichia coli [9],0.125 µg/mL
same,MIC,Escherichia coli [10],0.125 µg/mL
same,MIC,Escherichia coli [11],0.5 µg/mL
same,MIC,Klebsiella pneumoniae [12],0.125 µg/mL
same,half-life,[13],24 min
same,MIC,Klebsiella pneumoniae [14],16 µg/mL
same,MIC,Enterobacter cloacae [15],0.125 µg/mL
same,MIC,Klebsiella pneumoniae [16],64 µg/mL
same,MIC,Escherichia coli [17],0.25 µg/mL
same,dose excreted,[18],60%
same,Cmax,[19],17500 ng/mL
same,MIC,Escherichia coli [20],8 µg/mL
same,MIC,Klebsiella oxytoca [21],16 µg/mL
same,MIC,Enterobacter cloacae [22],0.125 µg/mL
same,Ki,[23],0.34 nM
same,AUC,[24],7190 ng·h/mL
same,MIC,Klebsiella oxytoca [25],0.5 µg/mL
same,Drug metabolism,[26],Metabolite detected
same,MIC,Klebsiella pneumoniae [27],0.125 µg/mL
same,MIC,Escherichia coli [28],16 µg/mL
same,MIC,Klebsiella pneumoniae [29],4 µg/mL
same,MIC,Escherichia coli [30],0.5 µg/mL
same,MIC,Enterobacter cloacae [31],1 µg/mL
same,MIC,Klebsiella pneumoniae [32],16 µg/mL
same,clearance,[33],23.1 mL/min/kg
same,Vd,[34],0.7 L/kg
same,MIC,Klebsiella pneumoniae [35],0.125 µg/mL
